Data: article PMC9089348 (ACS Omega, 2022)

Tests used:
Assay type in all cases: cell-based
[1] = target: CaV1.3 LTCCs expressed in HEK293 cells (Rattus norvegicus, UniProt P27732); experiment: Automated planar whole-cell patch-clamp recording, CaV1.3; settings: HEK293, read-out: % Inhibition (10 μM) CaV1.3
Method in brief: (§1)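 HEK293 lines stably expressing the channel plus Kir2.1, grown in DMEM/10% FBS at 37 °C, 5% CO2, moved to 28 °C the day before. Automated whole-cell recording at room temperature; bath (mM) 120 NaCl, 20 CsCl, 10 BaCl2, pH 7.4; CsF-based internal. Current read at 0 mV, 250 ms into step from −60 mV, before and after compound or vehicle; only CdCl2 (5 mM)-sensitive current analysed, no leak subtraction.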

[2] = target: CaV1.2 L-type calcium channel (Homo sapiens, UniProt Q13936); experiment: Automated planar whole-cell patch-clamp recording, CaV1.2; settings: pH 7.4
Method in brief: as §1

[3] = target: CaV1.2 LTCCs expressed in HEK293 cells (Homo sapiens, UniProt Q13936); experiment: as above
Method in brief: as §1

Sequence of CaV1.2 LTCCs expressed in HEK293 cells (Q13936 whole entry): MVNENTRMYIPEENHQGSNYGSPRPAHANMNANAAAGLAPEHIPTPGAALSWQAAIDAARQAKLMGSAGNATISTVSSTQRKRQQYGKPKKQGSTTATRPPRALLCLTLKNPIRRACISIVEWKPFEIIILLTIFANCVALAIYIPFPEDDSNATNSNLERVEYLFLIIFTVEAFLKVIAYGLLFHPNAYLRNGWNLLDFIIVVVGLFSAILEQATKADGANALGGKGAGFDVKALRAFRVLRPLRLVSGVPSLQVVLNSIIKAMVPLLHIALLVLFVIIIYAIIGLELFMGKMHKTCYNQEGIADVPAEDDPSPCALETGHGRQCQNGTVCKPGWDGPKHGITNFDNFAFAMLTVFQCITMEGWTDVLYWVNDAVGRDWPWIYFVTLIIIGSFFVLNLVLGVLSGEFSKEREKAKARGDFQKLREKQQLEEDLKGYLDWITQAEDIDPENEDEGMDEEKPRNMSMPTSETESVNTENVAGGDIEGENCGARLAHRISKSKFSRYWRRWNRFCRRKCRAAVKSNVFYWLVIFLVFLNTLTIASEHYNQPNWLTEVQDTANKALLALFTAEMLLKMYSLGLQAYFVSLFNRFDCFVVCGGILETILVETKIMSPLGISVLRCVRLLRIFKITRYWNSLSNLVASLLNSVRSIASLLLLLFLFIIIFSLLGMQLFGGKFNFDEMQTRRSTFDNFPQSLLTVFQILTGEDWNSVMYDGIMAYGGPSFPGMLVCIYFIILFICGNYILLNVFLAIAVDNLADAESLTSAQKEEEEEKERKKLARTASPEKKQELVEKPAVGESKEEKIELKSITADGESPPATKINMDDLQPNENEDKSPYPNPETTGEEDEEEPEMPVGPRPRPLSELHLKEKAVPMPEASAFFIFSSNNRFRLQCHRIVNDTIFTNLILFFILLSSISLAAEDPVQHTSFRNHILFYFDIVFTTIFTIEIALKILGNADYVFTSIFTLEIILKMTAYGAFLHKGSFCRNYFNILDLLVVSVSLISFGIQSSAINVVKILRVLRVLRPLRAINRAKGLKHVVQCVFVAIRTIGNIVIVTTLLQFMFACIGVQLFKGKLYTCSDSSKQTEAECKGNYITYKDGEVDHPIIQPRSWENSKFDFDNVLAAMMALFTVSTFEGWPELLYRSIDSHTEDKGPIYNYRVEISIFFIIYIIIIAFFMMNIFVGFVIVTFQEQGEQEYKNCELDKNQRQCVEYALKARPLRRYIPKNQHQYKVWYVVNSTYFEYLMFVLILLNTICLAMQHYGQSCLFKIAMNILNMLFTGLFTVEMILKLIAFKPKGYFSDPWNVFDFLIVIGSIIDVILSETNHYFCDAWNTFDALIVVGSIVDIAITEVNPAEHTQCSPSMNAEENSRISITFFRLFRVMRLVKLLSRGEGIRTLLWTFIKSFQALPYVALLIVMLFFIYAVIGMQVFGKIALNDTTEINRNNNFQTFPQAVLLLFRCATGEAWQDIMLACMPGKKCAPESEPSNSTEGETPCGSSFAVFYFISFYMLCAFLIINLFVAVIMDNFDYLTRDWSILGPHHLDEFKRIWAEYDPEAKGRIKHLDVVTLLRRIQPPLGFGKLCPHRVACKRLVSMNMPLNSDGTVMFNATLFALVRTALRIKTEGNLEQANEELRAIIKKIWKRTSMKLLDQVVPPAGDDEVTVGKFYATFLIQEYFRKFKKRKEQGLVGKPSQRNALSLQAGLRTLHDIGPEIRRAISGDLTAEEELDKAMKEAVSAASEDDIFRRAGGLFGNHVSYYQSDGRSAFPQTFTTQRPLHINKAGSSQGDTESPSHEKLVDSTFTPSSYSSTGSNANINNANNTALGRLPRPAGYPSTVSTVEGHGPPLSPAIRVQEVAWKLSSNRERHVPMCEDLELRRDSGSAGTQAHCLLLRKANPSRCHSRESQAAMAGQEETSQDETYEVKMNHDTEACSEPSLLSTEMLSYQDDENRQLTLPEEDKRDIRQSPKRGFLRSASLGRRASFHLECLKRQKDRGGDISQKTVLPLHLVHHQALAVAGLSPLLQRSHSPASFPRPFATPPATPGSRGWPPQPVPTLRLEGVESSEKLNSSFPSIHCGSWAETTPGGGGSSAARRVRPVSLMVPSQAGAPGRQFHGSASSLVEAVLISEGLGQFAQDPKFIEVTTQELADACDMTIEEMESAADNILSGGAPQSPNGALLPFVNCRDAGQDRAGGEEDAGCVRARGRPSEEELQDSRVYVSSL
Sequence of CaV1.2 LTCCs expressed in HEK293 cells (P54284 whole entry partner): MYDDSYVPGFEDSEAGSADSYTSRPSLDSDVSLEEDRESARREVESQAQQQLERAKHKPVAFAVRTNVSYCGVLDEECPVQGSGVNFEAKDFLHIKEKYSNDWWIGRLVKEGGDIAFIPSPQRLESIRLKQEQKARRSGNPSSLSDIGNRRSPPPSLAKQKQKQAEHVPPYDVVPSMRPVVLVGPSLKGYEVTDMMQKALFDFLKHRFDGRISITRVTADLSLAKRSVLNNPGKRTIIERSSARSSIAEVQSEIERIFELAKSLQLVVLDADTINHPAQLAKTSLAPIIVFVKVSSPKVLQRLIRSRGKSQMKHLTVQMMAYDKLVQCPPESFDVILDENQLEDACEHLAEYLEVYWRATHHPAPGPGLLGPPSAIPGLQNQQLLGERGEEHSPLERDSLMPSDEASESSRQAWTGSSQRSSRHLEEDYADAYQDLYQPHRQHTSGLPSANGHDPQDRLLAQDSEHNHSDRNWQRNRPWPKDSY
Sequence of CaV1.2 LTCCs expressed in HEK293 cells (P54289 25-946 partner limits assumed): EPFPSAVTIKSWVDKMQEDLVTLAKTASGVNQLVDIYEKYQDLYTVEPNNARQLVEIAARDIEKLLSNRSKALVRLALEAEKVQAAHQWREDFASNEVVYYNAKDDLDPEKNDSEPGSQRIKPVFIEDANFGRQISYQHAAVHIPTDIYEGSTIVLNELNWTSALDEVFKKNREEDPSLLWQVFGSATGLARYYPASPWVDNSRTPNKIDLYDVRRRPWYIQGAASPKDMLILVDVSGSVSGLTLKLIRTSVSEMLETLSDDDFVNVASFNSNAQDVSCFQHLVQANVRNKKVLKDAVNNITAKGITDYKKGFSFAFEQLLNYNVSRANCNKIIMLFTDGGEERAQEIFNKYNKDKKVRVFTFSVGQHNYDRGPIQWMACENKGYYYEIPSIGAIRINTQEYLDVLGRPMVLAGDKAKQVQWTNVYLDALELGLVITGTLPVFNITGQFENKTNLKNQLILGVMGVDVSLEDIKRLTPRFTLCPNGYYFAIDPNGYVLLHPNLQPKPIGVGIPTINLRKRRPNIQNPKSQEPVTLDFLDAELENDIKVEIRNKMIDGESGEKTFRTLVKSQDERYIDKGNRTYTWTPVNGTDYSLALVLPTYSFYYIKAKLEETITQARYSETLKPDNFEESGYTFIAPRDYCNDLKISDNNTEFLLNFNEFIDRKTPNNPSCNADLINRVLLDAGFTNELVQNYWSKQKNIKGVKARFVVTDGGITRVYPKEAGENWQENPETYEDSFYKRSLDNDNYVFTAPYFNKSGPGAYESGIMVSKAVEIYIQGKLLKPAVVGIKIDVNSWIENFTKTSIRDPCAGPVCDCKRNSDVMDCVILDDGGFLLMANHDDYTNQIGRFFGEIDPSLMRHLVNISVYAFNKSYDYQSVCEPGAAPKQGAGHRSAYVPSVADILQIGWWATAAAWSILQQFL
Sequence of CaV1.2 LTCCs expressed in HEK293 cells (P54289 947-1103 partner limits assumed): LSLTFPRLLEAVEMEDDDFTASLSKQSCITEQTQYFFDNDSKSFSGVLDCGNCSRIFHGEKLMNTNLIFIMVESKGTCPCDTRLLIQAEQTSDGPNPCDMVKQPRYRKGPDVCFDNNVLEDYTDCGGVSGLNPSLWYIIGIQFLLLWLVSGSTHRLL
Sequence of CaV1.2 L-type calcium channel (Q13936 whole entry): as the sequence (Q13936 whole entry) above
Sequence of CaV1.2 L-type calcium channel (P54284 whole entry partner): as the sequence (P54284 whole entry partner) above
Sequence of CaV1.2 L-type calcium channel (P54289 25-946 partner limits assumed): as the sequence (P54289 25-946 partner limits assumed) above
Sequence of CaV1.2 L-type calcium channel (P54289 947-1103 partner limits assumed): as the sequence (P54289 947-1103 partner limits assumed) above

Row | Compound | inhibition at 10 µM [1] | inhibition at 10 µM [2] | IC50 [3]
1 | O=C1C(c2cccc(C(F)(F)F)c2)C(=O)N(CCc2cccc(Cl)c2)C(=O)N1CCCc1cccc(Cl)c1 (centres unmarked) [14c, 1-(3-Chlorophenethyl)-3-(3-(3-chlorophenyl)propyl)-5-(3-(trifluoromethyl)phenyl)pyrimidine-2,4,6(1H,3H,5H)-trione] | 97.3% | 99.2% | –
2 | O=C1C(c2cccc(C(F)(F)F)c2)C(=O)N(CCc2cccc(Cl)c2)C(=O)N1CCCCc1ccc(Cl)cc1 (centres unmarked) [14e, 1-(3-Chlorophenethyl)-3-(4-(4-chlorophenyl)butyl)-5-(3-(trifluoromethyl)phenyl)pyrimidine-2,4,6(1H,3H,5H)-trione] | 93.8% | 96.1% | 2.41 µM
3 | O=C1C(c2cccc(C(F)(F)F)c2)C(=O)N(CCc2cccc(Cl)c2)C(=O)N1CCCc1ccc(Cl)cc1 (centres unmarked) [14b, 1-(3-Chlorophenethyl)-3-(3-(4-chlorophenyl)propyl)-5-(3-(trifluoromethyl)phenyl)pyrimidine-2,4,6(1H,3H,5H)-trione] | 95.6% | 98.8% | –
4 | O=C1C(c2cccc(C(F)(F)F)c2)C(=O)N(CCc2cccc(Cl)c2)C(=O)N1CCCCc1ccc(C(F)(F)F)cc1 (centres unmarked) [14g, 1-(3-Chlorophenethyl)-5-(3-(trifluoromethyl)phenyl)-3-(4-(4-(trifluoromethyl)phenyl)butyl)pyrimidine-2,4,6(1H,3H,5H)-trione] | 82.8% | 88.2% | –
5 | O=C1C(c2cccc(C(F)(F)F)c2)C(=O)N(CCc2cccc(Cl)c2)C(=O)N1CCCCc1cccc(Cl)c1 (centres unmarked) [14f, 1-(3-Chlorophenethyl)-3-(4-(3-chlorophenyl)butyl)-5-(3-(trifluoromethyl)phenyl) pyrimidine-2,4,6(1H,3H,5H)-trione] | 79.8% | 100% | –
6 | O=C1C(c2cccc([N+](=O)[O-])c2)C(=O)N(C2CCCC2)C(=O)N1CCCCc1cccc(Cl)c1 (centres unmarked) [14a, 1-(4-(3-Chlorophenyl)butyl)-3-cyclopentyl-5-(3-nitrophenyl)pyrimidine-2,4,6(1H,3H,5H)-trione] | 76.9% | 72.7% | 3.72 µM
7 | O=C1C(c2cccc(C(F)(F)F)c2)C(=O)N(CCc2cccc(Cl)c2)C(=O)N1CCCc1ccc(C(F)(F)F)cc1 (centres unmarked) [14d, 1-(3-Chlorophenethyl)-5-(3-(trifluoromethyl)phenyl)-3-(3-(4-(trifluoromethyl)phenyl)propyl)pyrimidine-2,4,6(1H,3H,5H)-trione] | 93.1% | 81.2% | 4.53 µM
